From PMC6679735 (Biochimica et biophysica acta. Molecular and cell biology …, 2019)
Like-named read-outs stand apart in the source and are kept apart here.

Experiments:
[1] = system: human NPC1^I1061T fibroblasts; assay: Filipin LSO compartment ratio dose response in fibroblasts; type: cell-based; details: 72 h, 40 nM to 10 μM
In short: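 Human fibroblasts in MEM with 5% FBS, seeded in 384-well plates at 450 cells/well and incubated overnight. Test compound added at 40 nM–10 μM final; DMSO control on each plate. After 72 h, cells were PBS-washed, fixed in 1.5% PFA, and stained with 50 μg/ml filipin plus Draq5. Automated imaging at four sites/well gave the LSO compartment ratio, normalised to DMSO. Four wells per condition, three experiments.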

histone H3 [2] = assay: Acute histone H3 acetylation in liver by western blot, 1 h after single dose; type: in vivo, C57BL/6J mice; details: one hour post single injection, versus vehicle
Npc1^I1061T/I1061T mice [3] = assay: Lipidomic profiling of liver and brain after six-week treatment; type: in vivo, mouse; details: six weeks weekly treatment, versus vehicle
[4] = type: in vivo, C57BL/6J mice
In short: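 Five-week-old male C57BL/6J mice received a single i.p. injection (10 μL/g). Plasma, liver and brain were harvested at 0.25, 1, 2, 4 and 7 h, n=4 per time point. Analyte was measured by LC-MS/MS on a C18 column with a d5-labelled internal standard and eight duplicate calibrators. Non-compartmental parameters used mean concentrations of 3–4 mice per time point; AUC by the linear trapezoidal method.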

[5] = system: bone marrow-derived macrophages from Npc1^I1061T/I1061T mice; assay: Filipin LSO assay in bone marrow-derived macrophages; type: cell-based, mouse
histone H3 [6] = assay: Histone H3 acetylation in liver and brain after six-week treatment; type: in vivo, Npc1^I1061T/I1061T mice; details: end of six-week treatment, one hour after final dose
In short: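 Four-week-old mice were dosed weekly i.p. at 10 μL/g for six weeks and harvested 1 h after the final dose. Frozen cortex was homogenised in TNEN buffer (pH 8) with protease inhibitors and 1 mM PMSF, then spun at 10,000 × g for 10 min at 4°C. Equal protein was run on 4–12% Bis-Tris gels and blotted with anti-H3 (1:10,000) and anti-acetyl-H3 (1:1000). Hsp90 was the loading control; detection by chemiluminescence.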

Npc1^I1061T/I1061T mice [7] = type: in vivo, mouse; details: liver; six weeks treatment, versus vehicle
In short: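 Mice were dosed i.p. at 10 μL/g from four weeks of age, weekly for six weeks (one arm three times weekly). HPβCD was 2000 mg/kg (4000 mg/kg in the 3x/wk arm). Saline perfusion 1 h after the last dose. PFA-fixed liver was cut at 35 μm on a vibratome and stained with 0.005% filipin in PBS, with a DMSO-only control. Two blinded reviewers scored hepatocyte staining 0–5.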

NPC1^I1061T protein = type: in vivo, mouse; details: six weeks treatment, versus vehicle
Npc1^nmf164 mice = details: 150mg/kg vorinostat in PEG/DMSO vehicle; cited from earlier work
[8] = system: murine embryonic fibroblasts and human fibroblasts expressing the NPC1^I1061T protein; details: cited from earlier work
[9] = Maximum drug concentration of HPβCD after a peripheral dose; type: in vivo; details: peripheral dose of 4000 mg/kg HPβCD with PEG400/DMSO; extrapolated
[10] = direct CNS administration; cited from earlier work
NPC1 cat model = details: 4000 mg/kg HPβCD; cited from earlier work
NPC1 patients = details: Phase 1/2a trial; cited from earlier work
[11] = male, C57BL/6J, mouse, brain, ip, 50 mg/kg
[12] = male, C57BL/6J, mouse, liver, ip, 50 mg/kg
[13] = male, C57BL/6J, mouse, plasma, ip, 50 mg/kg

O=C(O)CCCCCCC(=O)Nc1ccccc1 [IVA, 8-oxo-8-(phenylamino)octanoic acid]
Effect on lysosomal cholesterol storage (filipin LSO compartment ratio) [1]: had no effect on cholesterol storage
Liver histone H3 acetylation (acetylated H3 / total H3) (histone H3 [2]): No increase in acetylation
Lipid storage in liver (lipidomics, sphingolipid and sterol species) (Npc1^I1061T/I1061T mice [3]): none of the treatment groups administered formulations containing vorinostat, CI994, or IVA alone showed evidence of lipid reduction

CC(=O)Nc1ccc(C(=O)Nc2ccccc2N)cc1 [CI994]
Lipid storage in liver (lipidomics, sphingolipid and sterol species) (Npc1^I1061T/I1061T mice [3]): none of the treatment groups administered formulations containing vorinostat, CI994, or IVA alone showed evidence of lipid reduction

O=C(CCCCCCC(=O)Nc1ccccc1)NO [vorinostat, suberoylanilide hydroxamic acid]
Vorinostat Cmax, brain ([4]; brain, single i.p. dose): 1163 ng/mL
Vorinostat Cmax, liver ([4]; liver, single i.p. dose): 209 ng/mL
AUC(0-t) [4, 11]: 1240 ng·h/mL
Tmax [4, 11]: 15 min
AUC(0-t) [4, 12]: 513 ng·h/mL
Tmax [4, 12]: 15 min
AUC(0-inf) [4, 13]: 7600 ng·h/mL
AUC(0-t) [4, 13]: 7540 ng·h/mL
Cmax [4, 13]: 10500 ng/mL
Tmax [4, 13]: 15 min
half-life [4, 13]: 40.8 min
Effect on lysosomal cholesterol storage (filipin LSO compartment ratio) [1]: reduces lysosomal cholesterol
Reduction of cholesterol accumulation in differentiated macrophages ([5]; 4 nM to 10 μM, 48h or 72h): not effective at reducing the cholesterol accumulation
Cholesterol accumulation in LSOs (filipin intensity) at 330 nM ([5]; 330 nM, normalized to DMSO treated cells): slight decrease in cholesterol accumulation
Concentration toxic to BMMs ([5]; 48h or 72h treatment): above 1 μM
Liver histone H3 acetylation (acetylated H3 / total H3) (histone H3 [2]): Increased histone 3 acetylation
Ratio of acetylated histone H3 to total histone H3 in brain (histone H3 [6]; brain): showed an increase in the ratio
Ratio of acetylated histone H3 to total histone H3 in liver (histone H3 [6]; liver): significant increase in the ratio of acetylated histone H3 relative to total histone H3
Lipid storage in liver (lipidomics, sphingolipid and sterol species) (Npc1^I1061T/I1061T mice [3]): modest reduction in only a single lipid species (MCer 24:0)
Hepatocyte filipin staining (cholesterol storage) (Npc1^I1061T/I1061T mice [7]): did not alter cholesterol levels
NPC1^I1061T protein expression in liver (NPC1^I1061T protein): reduction of NPC1 protein
Efficacy on disease progression, life span, or weight loss (Npc1^nmf164 mice): did not show efficacy
Liver pathology and function (Npc1^nmf164 mice): limited improvement in liver pathology and function
NPC1 mutant protein expression and lipid accumulation (Npc1^nmf164 mice): remained unchanged
Cholesterol storage [8]: effective in reducing cholesterol storage

CC(O)COC[C@H]1O[C@@H]2O[C@H]3[C@H](O)[C@@H](O)[C@@H](O[C@H]4[C@H](O)[C@@H](O)[C@@H](O[C@H]5[C@H](O)[C@@H](O)[C@@H](O[C@H]6[C@H](O)[C@@H](O)[C@@H](O[C@H]7[C@H](O)[C@@H](O)[C@@H](O[C@H]8[C@H](O)[C@@H](O)[C@@H](O[C@H]1[C@H](O)[C@H]2O)O[C@@H]8COCC(C)O)O[C@@H]7COCC(C)O)O[C@@H]6COCC(C)O)O[C@@H]5COCC(C)O)O[C@@H]4COCC(C)O)O[C@@H]3COCC(C)O (stereo partly drawn) [HPβCD, 2-hydroxypropyl-β-cyclodextrin]
Liver histone H3 acetylation (acetylated H3 / total H3) (histone H3 [2]): did not increase H3 acetylation acutely
Maximum drug concentration achieved [9]: ~ 15 μM
Drug concentration achieved in CSF [10]: 1000 µM
Toxicity of peripheral dose (NPC1 cat model): toxic in the NPC1 cat model
Neurodegenerative disease progression (NPC1 patients): effective in slowing neurodegenerative disease progression
